Experimental data as given in ChEMBL document CHEMBL1800061 (J Med Chem, 2010).
Activity calls are given as the source filed them. No cut-off for these calls is given here.

Experiments:
[1] = molecular target: Cyclin-dependent kinase 1/cyclin B1 (Homo sapiens, UniProt P06493); assay: Inhibition of CDK1/cyclinB1 assessed as amount of ATP released by luciferase activity based PKLight assay; format: protein-complex assay
[2] = test system: A549; assay: Antiproliferative activity against human A549 cells after 72 hrs by sulforhodamine B assay; format: functional; conditions: A549, 72 h
In short: (§1)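 Cell lines were grown in DMEM with 10% FCS and treated with increasing concentrations for 72 h. Growth was read by sulforhodamine B staining and GI50 was derived. Values are means of at least three replicates with SD.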

[3] = test system: HepG2; assay: Antiproliferative activity against human HepG2 cells after 72 hrs by sulforhodamine B assay; format: functional; conditions: HepG2, 72 h; in short: as §1
[4] = molecular target: Cyclin-dependent kinase 9 (Homo sapiens) (UniProt P50750); assay: Inhibition of CDK9-mediated phosphorylation at Ser2 in C-terminal domain of RNA polymerase 2 in human HCT116 cells after 4 hrs by immunoblotting analysis; format: cell-based; conditions: HCT-116
In short: (§2)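 HCT116 colon cancer cells were kept in DMEM with 10% FCS. Cells (8×10^5) were plated, dosed 24 h later, and exposed for 4 or 24 h. Whole-cell lysates were made in RIPA buffer with phosphatase and protease inhibitor cocktails and normalised by BCA protein assay. They were immunoblotted for phospho-sites, total proteins and cyclins.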

[5] = molecular target: Cyclin-dependent kinase 9 (Homo sapiens) (UniProt P50750); assay: Inhibition of CDK9-mediated phosphorylation at Ser2 in C-terminal domain of RNA polymerase 2 in human HCT116 cells after 24 hrs by immunoblotting analysis; format: cell-based; conditions: HCT-116; in short: as §2
[6] = molecular target: Cyclin-dependent kinase 1 (Homo sapiens) (UniProt P06493); assay: Inhibition of CDK1-mediated phosphorylation of […] in human HCT116 cells after 4 hrs by immunoblotting analysis; format: cell-based; conditions: HCT-116; in short: as §2
[7] = test system: Mus musculus; assay: Toxicity in nude BALB/c mouse assessed as adverse effect on weight at 10 mg/kg, ip bid for 14 days; format: organism-based; set-up: dose 10 mg/kg, route intraperitoneal; conditions: in vivo, 336 h
In short: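 Nude mice bearing MCF-7 tumors, randomized, given ip injections twice daily with vehicle or 5 or 10 mg/kg (10 or 20 mg/kg/day) for 14 days. Body weights were followed over the study; n=8–11 per group.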

[8] = Oral bioavailability in mouse at 10 mg/kg; format: ADME, organism-based; conditions: in vivo
[9] = Bioavailability in mouse at 10 mg/kg, ip; format: ADME, organism-based; conditions: in vivo
In short: (§3)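 Mice given 10 mg/kg by the ip, iv or oral route. Plasma levels were measured at 8 time points, with 3 animals per route for po and iv. Parameters came from a noncompartmental model. AUCINF was extrapolated to infinity, and bioavailability was calculated from AUCINF. The terminal slope used 3 points.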

[10] = test system: Mus musculus; assay: AUC (0 to infinity) in mouse at 10 mg/kg, po; format: ADME, organism-based, Plasma; set-up: time infinity, dose 10 mg/kg, route oral; conditions: in vivo; in short: as §3
[11] = Elimination half life in mouse at 10 mg/kg, iv; format: ADME, organism-based; set-up: dose 10 mg/kg, route intravenous; conditions: in vivo, read-out: beta t1/2; in short: as §3
[12] = AUC (0 to last) in mouse at 10 mg/kg, iv; format: ADME, organism-based; set-up: time 0 - last, dose 10 mg/kg, route intravenous; conditions: plasma; in short: as §3
[13] = test system: Mus musculus; assay: Inhibition of cyclin-dependent kinase substrate […] phosphorylation in nude BALB/c mouse PBMC at 100 mg/kg, po measured after 6 hrs by immunostaining and flow cytometric analysis; format: functional, organism-based; set-up: dose 100 mg/kg
In short: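 Female nu/nu-BALB/c athymic nude mice (7 weeks old) given a single oral gavage dose in 28% PEG300/5% dimethylacetamide/10% HPB cyclodextrin in water. PBMC were isolated from cardiac blood after red-cell lysis, then fixed, permeabilized and stained with primary antibodies (1:100, 1 h, RT) and an Alexa Fluor 488 secondary (1:200, 1 h). Read-out was flow cytometry; n=4 (n=3 at 100 mg/kg).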

[14] = molecular target: Mitogen-activated protein kinase 1 (Homo sapiens, UniProt P28482); assay: Inhibition of ERK2 assessed as residual enzyme activity at 10 uM
[15] = molecular target: Mitogen-activated protein kinase 9 (Homo sapiens) (UniProt P45984); assay: Inhibition of JNK2 assessed as residual enzyme activity at 10 uM
[16] = molecular target: Ribosomal protein S6 kinase alpha-5 (Homo sapiens) (UniProt O75582); assay: Inhibition of MSK1 assessed as residual enzyme activity at 10 uM
[17] = test system: Mus musculus; assay: Inhibition of cyclin-dependent kinase substrate RB phosphorylation at Thr 821 in nude BALB/c mouse PBMC at 75 mg/kg, po measured after 24 hrs by immunostaining and flow cytometric analysis; format: functional
In short: (§4)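 Seven-week-old female nu/nu-BALB/c nude mice got a single oral gavage (vehicle 28% PEG300/5% dimethylacetamide/10% HPB cyclodextrin in water). Blood was taken by cardiac puncture at 6 h or 24 h, red cells were lysed, and PBMC were fixed and permeabilized. Cells were stained with Rb, Rb pThr821, PolII or PolII pSer2 antibodies plus an Alexa488 secondary, then read by flow cytometry; n=4 (n=3 at 100 mg/kg).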

[18] = test system: HCT-116; assay: Antitumor activity against human HCT116 cells xenografted in po dosed nude BALB/c mouse assessed as decrease in tumor volume measured after 14 days relative to control on day 1; format: functional, organism-based
[19] = test system: HCT-116; assay: Antitumor activity against human HCT116 cells xenografted in nude BALB/c mouse assessed as decrease in tumor volume at 25 mg/kg/day, po measured after 14 days relative to control on day 1; format: functional; set-up: scale not given: the % may be the effect or the level left
[20] = test system: Mus musculus; assay: Decrease in RB protein level in HCT116 xenografted nude BALB/c mouse at 25 mg/kg/day, po measured after 14 days by immunostaining […] relative to control; format: organism-based; set-up: route oral; conditions: in vivo, 336 h
In short: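 Tumours from the oral HCT116 xenograft study were formalin-fixed and paraffin-embedded. Sections were immunostained for Rb, with antigen retrieval by microwaving 10 min in 10 mmol/L citrate at pH 6.0. At least 1000 nuclei per section were scored for percent positive cells, with t test against vehicle.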

[21] = test system: Mus musculus; assay: Inhibition of cyclin-dependent kinase substrate […] phosphorylation at Ser2 in nude BALB/c mouse PBMC at 50 to 100 mg/kg, po measured after 6 hrs by immunostaining and flow cytometric analysis; format: organism-based; set-up: dose 50-100 mg/kg, route oral; conditions: in vivo; in short: as §4
[22] = molecular target: MAP kinase-activated protein kinase 2 (Homo sapiens) (UniProt P49137); assay: Inhibition of MAPKAPK2 assessed as residual enzyme activity at 10 uM
[23] = molecular target: Calcium/calmodulin-dependent protein kinase kinase 2 (Homo sapiens, UniProt Q96RR4); assay: Inhibition of CAMKKbeta assessed as residual enzyme activity at 10 uM
[24] = molecular target: Glycogen synthase kinase-3 beta (Homo sapiens) (UniProt P49841); assay: Inhibition of GSK3-beta assessed as residual enzyme activity at 10 uM
[25] = molecular target: Serine/threonine-protein kinase PLK1 (Homo sapiens) (UniProt P53350); assay: Inhibition of okadaic acid-activated PLK1 assessed as residual enzyme activity at 10 uM
[26] = molecular target: Dual specificity tyrosine-phosphorylation-regulated kinase 3 (Homo sapiens) (UniProt O43781); assay: Inhibition of DYRK3 assessed as residual enzyme activity at 10 uM
[27] = molecular target: Serine/threonine-protein kinase PAK 6 (Homo sapiens) (UniProt Q9NQU5); assay: Inhibition of PAK6 assessed as residual enzyme activity at 10 uM
[28] = molecular target: Tyrosine-protein kinase Lck (Homo sapiens) (UniProt P06239); assay: Inhibition of Lck assessed as residual enzyme activity at 10 uM
[29] = molecular target: T1, Mitogen-activated protein kinase 3 (Homo sapiens, UniProt P27361); assay: Inhibition of ERK1 at 0.1 uM
[30] = molecular target: T1, Mitogen-activated protein kinase 3; assay: Inhibition of ERK1

Chain of Cyclin-dependent kinase 9 (Homo sapiens) (P50750 whole entry, the tested form may be a part): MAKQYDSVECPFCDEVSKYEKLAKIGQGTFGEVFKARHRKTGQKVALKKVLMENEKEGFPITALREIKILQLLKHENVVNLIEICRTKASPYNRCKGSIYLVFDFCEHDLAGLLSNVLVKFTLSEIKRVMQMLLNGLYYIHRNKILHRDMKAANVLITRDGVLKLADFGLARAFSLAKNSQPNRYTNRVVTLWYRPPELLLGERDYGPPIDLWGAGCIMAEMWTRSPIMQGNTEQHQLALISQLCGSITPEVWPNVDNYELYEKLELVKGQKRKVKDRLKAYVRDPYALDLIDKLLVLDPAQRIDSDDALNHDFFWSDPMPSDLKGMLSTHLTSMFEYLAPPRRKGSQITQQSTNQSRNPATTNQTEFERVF
T1 sequence (P27361 whole entry): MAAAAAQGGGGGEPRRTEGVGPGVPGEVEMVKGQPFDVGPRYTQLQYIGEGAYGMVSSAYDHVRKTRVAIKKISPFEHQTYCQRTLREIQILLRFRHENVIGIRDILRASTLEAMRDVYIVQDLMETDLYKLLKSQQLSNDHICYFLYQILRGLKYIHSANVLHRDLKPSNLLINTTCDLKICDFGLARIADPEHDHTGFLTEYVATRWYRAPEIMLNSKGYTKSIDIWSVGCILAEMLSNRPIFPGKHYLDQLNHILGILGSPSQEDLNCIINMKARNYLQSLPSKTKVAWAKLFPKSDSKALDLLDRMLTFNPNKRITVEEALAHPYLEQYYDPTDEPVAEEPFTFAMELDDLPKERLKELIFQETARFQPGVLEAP
Chain of Serine/threonine-protein kinase PAK 6 (Homo sapiens) (Q9NQU5 whole entry, looked up): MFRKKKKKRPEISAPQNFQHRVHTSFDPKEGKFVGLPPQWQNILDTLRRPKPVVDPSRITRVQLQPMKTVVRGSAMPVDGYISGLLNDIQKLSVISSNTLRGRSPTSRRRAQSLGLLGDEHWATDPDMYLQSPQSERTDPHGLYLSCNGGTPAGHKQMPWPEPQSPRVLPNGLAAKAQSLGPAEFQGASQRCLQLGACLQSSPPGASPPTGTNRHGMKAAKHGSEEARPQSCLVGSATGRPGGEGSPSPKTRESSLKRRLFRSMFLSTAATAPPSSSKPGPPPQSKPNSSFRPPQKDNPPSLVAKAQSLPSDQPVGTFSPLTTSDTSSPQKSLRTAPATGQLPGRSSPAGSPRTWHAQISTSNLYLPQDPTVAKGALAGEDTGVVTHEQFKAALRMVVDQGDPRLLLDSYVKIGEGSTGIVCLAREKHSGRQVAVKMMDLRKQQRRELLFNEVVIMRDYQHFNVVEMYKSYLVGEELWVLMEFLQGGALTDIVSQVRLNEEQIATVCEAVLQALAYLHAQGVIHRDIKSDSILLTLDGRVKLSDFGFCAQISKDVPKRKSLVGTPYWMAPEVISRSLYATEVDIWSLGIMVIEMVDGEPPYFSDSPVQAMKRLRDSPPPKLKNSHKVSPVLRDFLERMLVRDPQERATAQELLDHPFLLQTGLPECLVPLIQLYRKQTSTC
Chain of MAP kinase-activated protein kinase 2 (Homo sapiens) (P49137 whole entry, looked up): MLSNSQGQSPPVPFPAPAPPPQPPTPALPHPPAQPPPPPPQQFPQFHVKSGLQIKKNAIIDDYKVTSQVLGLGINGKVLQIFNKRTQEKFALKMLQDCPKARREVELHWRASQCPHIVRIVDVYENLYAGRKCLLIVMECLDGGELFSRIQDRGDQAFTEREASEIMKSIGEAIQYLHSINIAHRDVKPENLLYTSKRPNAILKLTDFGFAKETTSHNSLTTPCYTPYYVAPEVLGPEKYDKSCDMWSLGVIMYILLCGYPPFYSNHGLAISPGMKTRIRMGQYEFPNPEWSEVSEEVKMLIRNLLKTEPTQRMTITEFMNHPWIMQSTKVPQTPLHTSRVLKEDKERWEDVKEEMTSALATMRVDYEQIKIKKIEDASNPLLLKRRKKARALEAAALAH
Chain of Mitogen-activated protein kinase 9 (Homo sapiens) (P45984 whole entry, looked up): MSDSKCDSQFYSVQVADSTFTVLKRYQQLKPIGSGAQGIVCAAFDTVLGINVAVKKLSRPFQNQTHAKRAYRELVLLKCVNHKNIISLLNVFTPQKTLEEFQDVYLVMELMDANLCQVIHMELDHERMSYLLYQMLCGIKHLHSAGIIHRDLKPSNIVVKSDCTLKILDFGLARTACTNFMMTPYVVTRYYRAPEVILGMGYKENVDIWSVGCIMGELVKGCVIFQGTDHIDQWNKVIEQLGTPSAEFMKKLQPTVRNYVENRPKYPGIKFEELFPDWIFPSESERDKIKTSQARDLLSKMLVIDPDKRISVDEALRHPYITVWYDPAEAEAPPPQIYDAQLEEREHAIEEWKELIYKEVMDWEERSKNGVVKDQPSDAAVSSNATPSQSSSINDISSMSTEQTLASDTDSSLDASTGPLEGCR
Chain of Serine/threonine-protein kinase PLK1 (Homo sapiens) (P53350 whole entry): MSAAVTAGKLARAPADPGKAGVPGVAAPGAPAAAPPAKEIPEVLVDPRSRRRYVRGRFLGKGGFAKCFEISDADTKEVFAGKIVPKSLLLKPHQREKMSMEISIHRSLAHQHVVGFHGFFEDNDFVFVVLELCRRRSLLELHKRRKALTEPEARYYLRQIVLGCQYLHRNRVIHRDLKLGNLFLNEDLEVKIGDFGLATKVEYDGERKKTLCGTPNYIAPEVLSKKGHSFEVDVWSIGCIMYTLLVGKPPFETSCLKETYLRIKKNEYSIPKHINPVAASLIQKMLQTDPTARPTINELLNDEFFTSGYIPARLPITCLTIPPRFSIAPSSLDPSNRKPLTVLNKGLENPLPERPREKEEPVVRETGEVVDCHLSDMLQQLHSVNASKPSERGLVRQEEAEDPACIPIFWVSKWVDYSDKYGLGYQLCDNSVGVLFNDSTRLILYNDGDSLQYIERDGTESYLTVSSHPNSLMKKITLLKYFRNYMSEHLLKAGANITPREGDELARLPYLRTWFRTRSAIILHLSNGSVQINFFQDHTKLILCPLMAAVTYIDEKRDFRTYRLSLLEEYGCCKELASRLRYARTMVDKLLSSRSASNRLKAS
Chain of Glycogen synthase kinase-3 beta (Homo sapiens) (P49841 whole entry, looked up): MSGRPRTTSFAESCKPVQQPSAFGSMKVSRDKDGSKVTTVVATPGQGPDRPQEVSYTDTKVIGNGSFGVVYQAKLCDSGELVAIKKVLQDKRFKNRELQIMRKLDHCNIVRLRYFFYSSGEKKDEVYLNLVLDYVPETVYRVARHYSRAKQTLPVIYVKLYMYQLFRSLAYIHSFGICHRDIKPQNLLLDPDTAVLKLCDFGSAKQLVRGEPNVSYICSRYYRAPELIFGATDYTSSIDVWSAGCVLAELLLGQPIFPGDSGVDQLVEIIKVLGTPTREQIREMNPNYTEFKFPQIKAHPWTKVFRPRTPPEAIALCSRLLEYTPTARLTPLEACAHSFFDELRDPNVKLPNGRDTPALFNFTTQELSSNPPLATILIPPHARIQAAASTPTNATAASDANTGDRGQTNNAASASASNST
Chain of Dual specificity tyrosine-phosphorylation-regulated kinase 3 (Homo sapiens) (O43781 whole entry): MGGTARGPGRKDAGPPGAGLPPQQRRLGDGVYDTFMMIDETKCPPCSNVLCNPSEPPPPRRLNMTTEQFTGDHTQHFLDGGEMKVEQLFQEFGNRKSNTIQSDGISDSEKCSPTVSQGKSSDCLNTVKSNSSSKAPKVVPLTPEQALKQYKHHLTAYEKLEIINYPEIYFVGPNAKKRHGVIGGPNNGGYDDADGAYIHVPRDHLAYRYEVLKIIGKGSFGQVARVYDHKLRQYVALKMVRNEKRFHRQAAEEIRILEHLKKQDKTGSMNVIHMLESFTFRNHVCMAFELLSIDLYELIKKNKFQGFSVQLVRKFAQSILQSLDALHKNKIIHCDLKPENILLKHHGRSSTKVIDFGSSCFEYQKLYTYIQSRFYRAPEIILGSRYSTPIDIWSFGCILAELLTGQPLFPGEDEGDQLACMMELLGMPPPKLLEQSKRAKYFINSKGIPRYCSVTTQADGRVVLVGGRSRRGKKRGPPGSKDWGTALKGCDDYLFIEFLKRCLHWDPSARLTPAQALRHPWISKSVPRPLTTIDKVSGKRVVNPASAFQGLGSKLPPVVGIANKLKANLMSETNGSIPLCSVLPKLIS
Chain of Cyclin-dependent kinase 1 (Homo sapiens) (P06493 whole entry, looked up): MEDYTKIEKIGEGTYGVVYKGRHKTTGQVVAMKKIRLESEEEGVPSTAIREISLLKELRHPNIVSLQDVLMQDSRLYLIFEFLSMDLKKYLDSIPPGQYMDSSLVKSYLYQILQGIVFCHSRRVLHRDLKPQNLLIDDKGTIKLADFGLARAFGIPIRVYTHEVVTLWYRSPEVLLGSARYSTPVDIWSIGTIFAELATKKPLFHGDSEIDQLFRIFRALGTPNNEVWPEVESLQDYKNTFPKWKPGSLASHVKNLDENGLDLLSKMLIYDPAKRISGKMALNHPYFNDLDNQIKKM
Chain of Cyclin-dependent kinase 1/cyclin B1 (P06493 whole entry): as the sequence (P06493 whole entry, looked up) above
Chain of Cyclin-dependent kinase 1/cyclin B1 (P14635 whole entry, further chain): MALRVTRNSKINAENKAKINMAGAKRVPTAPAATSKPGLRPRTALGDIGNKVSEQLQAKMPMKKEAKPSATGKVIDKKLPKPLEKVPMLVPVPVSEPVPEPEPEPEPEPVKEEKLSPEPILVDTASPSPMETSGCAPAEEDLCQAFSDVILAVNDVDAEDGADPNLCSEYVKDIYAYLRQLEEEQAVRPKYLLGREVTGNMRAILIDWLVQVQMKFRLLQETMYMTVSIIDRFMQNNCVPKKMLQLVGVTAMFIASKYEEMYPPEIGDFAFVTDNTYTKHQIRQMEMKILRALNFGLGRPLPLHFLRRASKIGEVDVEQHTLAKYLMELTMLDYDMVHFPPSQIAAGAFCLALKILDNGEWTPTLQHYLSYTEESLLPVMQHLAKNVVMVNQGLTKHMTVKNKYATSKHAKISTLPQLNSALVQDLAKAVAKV

CC(C)c1cnn2c(NCc3ccccc3)cc(N[C@@H](CO)[C@H](O)CO)nc12
IC50 [1]: 33 nM
GI50 [2]: 200 nM
GI50 [3]: 1000 nM
inhibition [4]: Active
inhibition [5]: Active
inhibition [6]: inactive
Activity [7]: Non-toxic
bioavailability [8]: 88%
bioavailability [9]: 73%
AUC [10]: 32100 ng·h/mL
half-life [11]: 3.5 h
AUC(0-t) [12]: 36200 ng·h/mL
inhibition [13]: Active
Activity [14]: 26%
Activity [15]: 94%
Activity [16]: 96%
inhibition in vivo at 75 mg/kg [17]: 50%
Activity [18]: Dose-dependent effect
Activity [19]: 50%
Activity [20]: Not Active
inhibition (INH) [21]: Active
Activity [22]: 111%
Activity [23]: 23%
Activity [24]: 63%
Activity [25]: 97%
Activity [26]: 88%
Activity [27]: 85%
Activity [28]: 85%
inhibition [29]: < 50%
IC50 [30]: 3730 nM
